In series [1] the test system is Hepacivirus hominis. Put plainly: Ratio of Kcat to Km for HCV NS5B RNA polymerase S282T mutant. In short, it runs like this: (§1)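 Steady-state assay with purified 21-aa C-terminally truncated HCV NS5B (S282T) on minus-IRES RNA template. Conditions: 50 mM HEPES pH 7.5, 1 mM MgCl2, 0.75 mM MnCl2, 2 mM DTT, [α-32P]UTP tracer, 27°C. One NTP varied, other three held at saturating levels. Rates came from product time courses; products were dot-blotted on Hybond N+ and counted by scintillation.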

Series [2] relates to Hepacivirus hominis. Put plainly: Ratio of Kcat to Km for HCV NS5B RNA polymerase. In short, it runs like this:
(§2)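 Recombinant C-terminal 21-aa truncated HCV NS5B on minus IRES RNA template, 50 mM HEPES pH 7.5, 1 mM MgCl2, 0.75 mM MnCl2, 2 mM DTT, [α-32P]UTP, 27°C. One NTP varied, other three fixed at saturating levels. Aliquots quenched with EDTA/NaCl/citrate, product retained on Hybond N+ membrane, counted by scintillation. Rates from time-course slopes, fit for steady-state parameters.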

In series [3] the test system is Hepacivirus hominis. Put plainly: Activity of HCV NS5B RNA polymerase assessed as incorporation of 32P-UMP into RNA. In short, it runs like this: as §2
For series [4], the system named is Hepacivirus hominis. The series can be described thus: Inhibition of HCV NS5B RNA polymerase S282T mutant assessed as incorporation of 32P-UMP into RNA. Put shortly:
(§3)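 Purified 21-aa C-terminally truncated NS5B (S282T; wild type for comparison) on minus-IRES template, run in 50 mM HEPES pH 7.5 with 1 mM MgCl2, 0.75 mM MnCl2, 2 mM DTT and [α-32P]UTP at 27°C. Natural substrate and inhibitor were both varied against fixed remaining NTPs (UTP 10 μM, others 100 μM). Product was membrane-captured and counted. Ki was obtained by fitting a competitive inhibition equation.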

The subject of series [5] is Hepacivirus hominis. Put plainly: Inhibition of HCV NS5B RNA polymerase assessed as incorporation of 32P-UMP into RNA. Put shortly:
(§4)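 Steady-state Ki against truncated NS5B (wild-type and S282T) on minus IRES template, 27°C, HEPES pH 7.5 with Mg2+/Mn2+/DTT and [α-32P]UTP. For ATP analog, UTP 10, GTP and CTP 100 μM, ATP and inhibitor varied. For CTP analogs, UTP 10, ATP and GTP 100 μM, CTP and inhibitor varied. Membrane-bound product counted, rates fit to competitive inhibition.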

Series [6] concerns Hepacivirus hominis. The series can be described thus: Ratio of Ki to Km for HCV NS5B RNA polymerase. In short, it runs like this:
as §4

Series [7] concerns RNA-directed RNA polymerase (Hepacivirus hominis), O39930 [S282T]. Put plainly: Ratio of Ki to Km for HCV NS5B RNA polymerase S282T mutant. In short, it runs like this:
as §3

The subject of series [8] is Hepacivirus hominis. Put plainly: Ratio of Ki/Km of HCV NS5B RNA polymerase S282T mutant to Ki/Km of HCV NS5B RNA polymerase. In short, it runs like this: as §3
In series [9] the target is T1, Uridine-cytidine kinase 1 (Homo sapiens) (UniProt Q9HA47).
T1 sequence (whole entry): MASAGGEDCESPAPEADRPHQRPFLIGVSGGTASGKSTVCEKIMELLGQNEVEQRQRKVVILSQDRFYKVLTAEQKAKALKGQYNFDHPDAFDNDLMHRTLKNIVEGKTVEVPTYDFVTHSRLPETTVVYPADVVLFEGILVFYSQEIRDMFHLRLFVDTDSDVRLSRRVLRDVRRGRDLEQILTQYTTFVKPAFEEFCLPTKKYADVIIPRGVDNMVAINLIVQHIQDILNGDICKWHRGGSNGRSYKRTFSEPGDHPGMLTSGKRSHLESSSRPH
The series can be described thus: Ratio of Kcat to Km for UCK1 activity expressed in Huh7 cells. It is filed as cell-based. The settings on record: Huh-7. Put shortly: (§5)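 His-tagged human UCK-1 cloned from Huh-7 cells, assayed at 25°C by pyruvate kinase/lactate dehydrogenase coupling, NADH oxidation at 340 nm. Buffer 64 mM Tris-HCl pH 7.5, 1 mM ATP, Mg2+, phosphoenolpyruvate. Enzyme 41 nM, or 410 nM for 2′-C-methyl cytidines. Substrate concentration varied. Steady-state parameters reported as mean ± SD.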

Series [10] deals with T1, Uridine-cytidine kinase 1 (Homo sapiens). Put plainly: Activity of human UCK1 expressed in Huh7 cells assessed as phosphorylation by coupled enzyme assay. Conditions: Huh-7. It is filed as cell-based. In short, it runs like this:
as §5

The target is the same in series [11]. Put plainly: Activity of human UCK1 expressed in Huh7 cells assessed as phosphorylation up to 1 mM by coupled enzyme assay. It is filed as cell-based. Conditions: Huh-7. In short, it runs like this: as §5
The target is the same in series [12]. The series can be described thus: Ratio of Kcat to Km for UCK1 activity expressed in Huh7 cells up to 1 mM. It is filed as cell-based. The settings on record: Huh-7. Put shortly:
as §5

For series [13] the target is unchanged. The series can be described thus: Activity of human UCK1 expressed in Huh7 cells assessed as phosphorylation up to 3 mM by coupled enzyme assay. In kind it is cell-based. Conditions: Huh-7. In short, it runs like this:
as §5

Series [14] has the same target. The series can be described thus: Ratio of Kcat to Km for UCK1 activity expressed in Huh7 cells up to 3 mM. In kind it is cell-based. Conditions: Huh-7. Put shortly: as §5
For series [15], the system named is HepG2. The series can be described thus: Ratio of Kcat to Km for NDPK activity expressed in HepG2 cells. The settings on record: Homo sapiens. In kind it is cell-based. In short, it runs like this: (§6)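 Human NDPK cloned from HepG2 cells, 216 nM, 37°C, with 1 mM ATP in Tris-HCl pH 7.5 coupled to pyruvate kinase/lactate dehydrogenase. NADH oxidation read at 340 nm. Diphosphate substrate concentration varied, Km and kcat as mean ± SD.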

Series [16] has as its system HepG2. The series can be described thus: Activity of human NDPK expressed in HepG2 cells assessed as phosphorylation by coupled enzyme assay. In kind it is cell-based. Put shortly: as §6
In series [17] the test system is C[C@@H]1[C@H](O)[C@@H](CO)O[C@H]1n1ccc(N)nc1=O. Conditions: Homo sapiens; HepG2.
Series [18] has as its system C[C@@]1(F)[C@H](O)[C@@H](CO)O[C@H]1n1ccc(N)nc1=O. The settings on record: Homo sapiens; HepG2.
The test system of series [19] is C[C@@]1(O)[C@H](O)[C@@H](CO)O[C@H]1n1ccc(N)nc1=O. Conditions: Homo sapiens; HepG2.
Series [20] concerns Nc1ccn([C@@H]2O[C@H](CO)[C@@H](O)C2(F)F)c(=O)n1. Conditions: Homo sapiens; HepG2.
For series [21], the system named is Nc1ccn([C@@H]2O[C@H](CO)[C@@H](O)[C@H]2F)c(=O)n1. Conditions: Homo sapiens; HepG2.
Series [22] relates to C[C@@H]1[C@H](O)[C@@H](CO)O[C@H]1n1ccc(N)nc1=O. Conditions: Homo sapiens; HepG2. The source holds these as a separate data set.
In series [23] the test system is C[C@@]1(F)[C@H](O)[C@@H](CO)O[C@H]1n1ccc(N)nc1=O. The settings on record: Homo sapiens; HepG2. The source holds these as a separate data set.
Series [24] deals with C[C@@]1(O)[C@H](O)[C@@H](CO)O[C@H]1n1ccc(N)nc1=O. The settings on record: Homo sapiens; HepG2. The source holds these as a separate data set.
For series [25], the system named is Nc1ccn([C@@H]2O[C@H](CO)[C@@H](O)C2(F)F)c(=O)n1. Conditions: Homo sapiens; HepG2. The source holds these as a separate data set.
Series [26] relates to Nc1ccn([C@@H]2O[C@H](CO)[C@@H](O)[C@H]2F)c(=O)n1. Conditions: Homo sapiens; HepG2. The source holds these as a separate data set.
Series [27] has as its system Nc1ccn([C@@H]2O[C@H](COP(=O)(O)OP(=O)(O)OP(=O)(O)O)[C@@H](O)[C@H]2O)c(=O)n1. Put plainly: (§7) Activity of HCV NS5B RNA polymerase S282T assessed as incorporation of 32P-UMP into RNA. The settings on record: Hepacivirus hominis. Put shortly: as §1
Series [28] has as its system Nc1nc2c(c(=O)[nH]1)NCN2[C@@H]1O[C@H](COP(=O)(O)OP(=O)(O)OP(=O)(O)O)[C@@H](O)[C@H]1O. Described as §7. Conditions: Hepacivirus hominis. Put shortly: as §1
For series [29], the system named is Nc1ncnc2c1ncn2[C@@H]1O[C@H](COP(=O)(O)OP(=O)(O)OP(=O)(O)O)[C@@H](O)[C@H]1O. The description is as §7. The settings on record: Hepacivirus hominis. In short, it runs like this:
as §1

Series [30] concerns O=c1ccn([C@@H]2O[C@H](COP(=O)(O)OP(=O)(O)OP(=O)(O)O)[C@@H](O)[C@H]2O)c(=O)[nH]1. The description is as §7. The settings on record: Hepacivirus hominis. Put shortly:
as §1

The source made the active and inactive calls. No cut-off for these calls is given here.

A word on the kcat/Km: it is the second-order rate constant that governs catalysis at low substrate concentration. By Km is commonly meant the substrate concentration at which the rate is half of its maximum. Usually kcat stands for the maximal rate divided by the concentration of active sites.

Deoxycytidine kinase (Homo sapiens), P27707, sequence (P27707 whole entry): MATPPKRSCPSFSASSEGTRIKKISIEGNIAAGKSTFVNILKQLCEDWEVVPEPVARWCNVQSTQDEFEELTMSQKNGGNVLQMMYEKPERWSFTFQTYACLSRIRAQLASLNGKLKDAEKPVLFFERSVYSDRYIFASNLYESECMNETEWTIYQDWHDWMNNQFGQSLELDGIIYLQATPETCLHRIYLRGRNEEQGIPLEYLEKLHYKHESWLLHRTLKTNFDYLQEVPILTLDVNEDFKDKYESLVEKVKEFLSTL

Consider `O=c1ccn([C@@H]2O[C@H](COP(=O)(O)OP(=O)(O)OP(=O)(O)O)[C@@H](O)[C@H]2O)c(=O)[nH]1`, for which the results for the kcat/Km in series [1] and in [2] were 11.5 M⁻¹ s⁻¹ and 53.3 M⁻¹ s⁻¹, respectively. For the same compound, the Km in series [3] was 0.4 µM. In [3], the kcat was 2.13e-05 s⁻¹.

With `C[C@@]1(O)[C@H](O)[C@@H](COP(=O)(O)OP(=O)(O)OP(=O)(O)O)O[C@H]1n1cnc2c(N)ncnc21`, the Km came to 0.26 µM in series [4] and 2.7 µM in [5]. In addition, the Ki/Km was determined as 0.56 in series [6] and 84 in [7]. Besides, the Ratio in series [8] was 150.

On to `Nc1ccn([C@H]2C[C@H](O)[C@@H](CO)O2)c(=O)n1`, for which the outcome in [9], in [10], in series [11] and in [12] was inactive.

Take `C[C@@]1(F)[C@H](O)[C@@H](CO)O[C@H]1n1ccc(N)nc1=O`: the outcome in series [9], in series [10], in series [13] and in series [14] was inactive.

As for `C[C@@]1(F)[C@H](O)[C@@H](COP(=O)(O)OP(=O)(O)OP(=O)(O)O)O[C@H]1n1ccc(N)nc1=O`, the Michaelis constant (Km) in series [4] stood at 2.7 µM; in series [5], 13.7 µM. The figures for the Ki/Km in series [6] and in series [7] were 0.31 and 0.93, respectively. The Ratio in [8] turned out to be 3.

For `C[C@@]1(O)[C@H](O)[C@@H](CO)O[C@H]1n1ccc(N)nc1=O`, the outcome in series [9] and in series [10] was inactive.

Turning to `Nc1ccn([C@@H]2O[C@H](COP(=O)(O)OP(=O)(O)O)[C@@H](O)[C@H]2O)c(=O)n1`, in series [15], the kcat/Km was 600000 M⁻¹ s⁻¹. Besides, in series [16], the Km is 307 µM and the turnover number (kcat) turned out to be 183 s⁻¹.

As to “Deoxycytidine kinase (Homo sapiens), P27707”, the specificity constant (kcat/Km) in series [17] came to 1000 M⁻¹ s⁻¹; in series [18], 190 M⁻¹ s⁻¹; in series [19] it was 12 M⁻¹ s⁻¹; in [20], 27000 M⁻¹ s⁻¹; in series [21], 11000 M⁻¹ s⁻¹. Also, the Km in series [22] came to 46.2 µM; in [23] it was 81.2 µM; in series [24], 914 µM; in series [25], 1.4 µM; in series [26], 4.7 µM. In addition, the kcat in [22] came out at 0.048 s⁻¹; in [23], 0.016 s⁻¹; in [24], 0.011 s⁻¹; in series [25], 0.038 s⁻¹; in [26], 0.05 s⁻¹.

Consider “RNA-directed RNA polymerase (Hepacivirus hominis), O39930 S282T”, for which the Michaelis constant (Km) was 2.7 µM in [27], 5 µM in series [28], 0.26 µM in series [29] and 0.18 µM in [30]. Moreover, the kcat in series [27] came out at 0.000214 s⁻¹; in series [28], 0.000198 s⁻¹; in series [29] it was 0.000167 s⁻¹; in series [30], 0.000125 s⁻¹.

Consider `Nc1ncnc2c1ncn2[C@@H]1O[C@H](COP(=O)(O)OP(=O)(O)OP(=O)(O)O)[C@@H](O)[C@H]1O`, for which the catalytic efficiency (kcat/Km) in [1] came out at 10.7 M⁻¹ s⁻¹. Moreover, the kcat/Km in series [2] was 12.3 M⁻¹ s⁻¹. In addition, in series [3], the Km turned out to be 2.7 µM and the kcat came out at 3.33e-05 s⁻¹.

As for `Nc1ccn([C@@H]2O[C@H](COP(=O)(O)OP(=O)(O)OP(=O)(O)O)[C@@H](O)[C@H]2O)c(=O)n1`, the kcat/Km in series [1] amounted to 1.32 M⁻¹ s⁻¹. Also, the kcat/Km in series [2] worked out at 1.83 M⁻¹ s⁻¹. For the same compound, in [3], the Km was 13.7 µM and the kcat was 2.53e-05 s⁻¹.

`C[C@@]1(F)[C@H](O)[C@@H](COP(=O)(O)OP(=O)(O)O)O[C@H]1n1ccc(N)nc1=O`: the catalytic efficiency (kcat/Km) in series [15] worked out at 15000 M⁻¹ s⁻¹. In series [16], the Km worked out at 1380 µM and the kcat is 21 s⁻¹.

Consider `C[C@@]1(O)[C@H](O)[C@@H](COP(=O)(O)OP(=O)(O)OP(=O)(O)O)O[C@H]1n1ccc(N)nc1=O`, for which the Km in series [4] came out at 2.7 µM; in series [5] it was 13.7 µM. Further, the Ki/Km turned out to be 0.12 in [6] and 1.4 in [7]. In addition, the Ratio in series [8] turned out to be 12.

The values above are taken from ChEMBL document CHEMBL1142170, “Mechanism of activation of beta-D-2'-deoxy-2'-fluoro-2'-c-methylcytidine and inhibition of hepatitis C virus NS5B RNA polymerase” (Antimicrob Agents Chemother, 2007).
